These results are taken from publication PMC2752341 (Bioorganic & medicinal chemistry, 2008).

The subject of data set [1] is MDA-MB-435 human tumor xenografts. As to the kind of experiment: Human tumor xenograft antitumor bioassay. It is filed as in vivo, athymic nude mice. To be noted: for Average tumor volume: MDA-MB-435 xenograft in athymic nude mice; for Antitumor activity in vivo (in words): MDA-MB-435 xenograft, at maximally tolerated doses, I.P. In a few lines: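 Female NCR/NU NU mice, about 9 weeks old, were inoculated sc in the right flank with 1.5 × 10^6 MDA-MB-435 cells (RPMI 1640/10% FBS culture) and grouped by matched tumor volume at 19–20 days. Test compound was given qd × 5/week at per-compound doses, some adjusted during the study; vehicle was 0.1% citrate in H2O. Caliper tumor volume ((l*w2)/2) was taken every other day, with daily weights.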
(In general: A xenograft is tissue or cells of one species grown in another, often human tumour cells in immunodeficient mice.)

In a further data set the target is T1, human topoisomerase I (Homo sapiens, UniProt P11387).
T1 sequence (P11387 1-765): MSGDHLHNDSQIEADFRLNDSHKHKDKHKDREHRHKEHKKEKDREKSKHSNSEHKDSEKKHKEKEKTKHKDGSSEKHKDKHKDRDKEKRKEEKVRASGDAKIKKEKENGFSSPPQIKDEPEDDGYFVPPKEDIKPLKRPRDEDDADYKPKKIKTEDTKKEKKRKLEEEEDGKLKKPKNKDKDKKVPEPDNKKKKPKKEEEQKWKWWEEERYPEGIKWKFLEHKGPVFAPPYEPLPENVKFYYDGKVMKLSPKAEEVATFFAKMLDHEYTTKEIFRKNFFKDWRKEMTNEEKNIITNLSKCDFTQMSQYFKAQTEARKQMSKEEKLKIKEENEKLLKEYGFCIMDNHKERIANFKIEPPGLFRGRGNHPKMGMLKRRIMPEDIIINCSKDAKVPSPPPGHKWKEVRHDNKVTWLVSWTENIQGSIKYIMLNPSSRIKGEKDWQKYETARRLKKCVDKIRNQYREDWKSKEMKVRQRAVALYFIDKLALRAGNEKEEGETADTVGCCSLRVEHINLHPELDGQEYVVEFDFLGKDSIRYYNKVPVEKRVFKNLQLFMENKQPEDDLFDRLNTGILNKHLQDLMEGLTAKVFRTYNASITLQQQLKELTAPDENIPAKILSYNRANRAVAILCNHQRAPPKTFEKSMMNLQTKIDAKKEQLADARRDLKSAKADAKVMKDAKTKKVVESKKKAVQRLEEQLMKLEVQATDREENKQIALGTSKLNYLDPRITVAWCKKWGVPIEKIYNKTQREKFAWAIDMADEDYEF
Description: Topoisomerase I-mediated DNA cleavage assay. Type of data set: biochemical. The note with it: for TOP1-targeting activity (in words): summary of Table 1.

The test system of another data set is KBV-1 cells. Description: MTT cytotoxicity assay in KBV-1. Type of data set: cell-based. The note with it: for Substrate for MDR1 efflux transporter (conclusion in words): from relative cytotoxicity KBV-1 vs KB3-1. Background: Formazan colour is commonly taken as a measure of viable cells.
Another data set concerns KBH5.0 cells. Description: MTT cytotoxicity assay in KBH5.0. It is filed as cell-based. To be noted: from relative cytotoxicity KBH5.0 vs KB3-1.
In a further data set the test system is RPMI8402 cells. Description: MTT cytotoxicity assay in RPMI8402. Type of data set: cell-based, human.

With `CCN(CCn1c(=O)c2cc(OC)c(OC)cc2c2cnc3cc4c(cc3c21)OCO4)CC(F)(F)F` [Compound 8, 2,3-Methylenedioxy-8,9-dimethoxy-5-[N-ethyl-N-(2,2,2-trifluoroethyl)aminoethyl]dibenzo[c,h][1,6]naphthyridin-6-one], the Average tumor volume in data set [1] (Day 7, I.P.) is 127 mm^3; in data set [1] (Day 14, I.P.), 176 mm^3; in data set [1] (Day 21, I.P.) it was 268 mm^3; in data set [1] (Day 28, I.P.), 310 mm^3; in data set [1] (Day 35, I.P.), 435 mm^3; in data set [1] (Day 42, I.P.) it was 543 mm^3. The Average tumor volume in data set [1] (Day 49, I.P.) is 718 mm^3. Besides, in data set [1], the “Antitumor activity in vivo (in words)” value is recorded as “less efficacious than the N-ethyl-N-cyanomethyl analog 11 or the N-ethyl-N-propargyl derivative 14”.
On to `C#CCN(C)CCn1c(=O)c2cc(OC)c(OC)cc2c2cnc3cc4c(cc3c21)OCO4` [Compound 13, 2,3-Methylenedioxy-8,9-dimethoxy-5-[N-methyl-N-(prop-2-ynyl)aminoethyl]dibenzo[c,h][1,6]naphthyridin-6-one], for which the “TOP1-targeting activity (in words)” value on human topoisomerase I is listed as “retained potent TOP1-targeting activity”. For the same molecule, the “Substrate for MDR1 efflux transporter (conclusion in words)” value in the data set with KBV-1 cells is given as “does not appear to be a substrate for either MDR1 or BCRP”. In the data set on KBH5.0 cells, the “Substrate for BCRP efflux transporter (conclusion in words)” value was “does not appear to be a substrate for either MDR1 or BCRP”. Besides, the Average tumor volume was determined as 144 mm^3 in data set [1] (Day 7, I.P.); 167 mm^3 in data set [1] (Day 14, I.P.); 218 mm^3 in data set [1] (Day 21, I.P.); 284 mm^3 in data set [1] (Day 28, I.P.); 317 mm^3 in data set [1] (Day 35, I.P.); 358 mm^3 in data set [1] (Day 42, I.P.). In data set [1] (Day 49, I.P.), this molecule gave an Average tumor volume of 433 mm^3.
`CC[C@@]1(O)C(=O)OCc2c1cc1n(c2=O)Cc2cc3ccccc3nc2-1` [CPT, camptothecin, reference compound]: on human topoisomerase I (concentration relative to topotecan (=1) producing 10% cleavage of plasmid DNA), the “TOP1-mediated cleavage (REC, relative effective concentration)” value came to 0.2.
`COc1cc2c(=O)n(CCN(C)CC#N)c3c4cc5c(cc4ncc3c2cc1OC)OCO5` [Compound 10, 2,3-Methylenedioxy-8,9-dimethoxy-5-[N-cyanomethyl-N-methylaminoethyl]dibenzo[c,h][1,6]naphthyridin-6-one]: the Average tumor volume in data set [1] (Day 7, I.P.) is 149 mm^3; in data set [1] (Day 14, I.P.), 222 mm^3; in data set [1] (Day 21, I.P.), 370 mm^3; in data set [1] (Day 28, I.P.), 392 mm^3; in data set [1] (Day 35, I.P.) it was 528 mm^3; in data set [1] (Day 42, I.P.) it was 669 mm^3. In addition, in data set [1] (Day 49, I.P.), the Average tumor volume came to 919 mm^3. Besides, the “Antitumor activity in vivo (in words)” value in data set [1] is “less active than the N-methyl-N-propargyl 13 or N-methyl-N-acetamide 16”.
For `CCN(CC#N)CCn1c(=O)c2cc(OC)c(OC)cc2c2cnc3cc4c(cc3c21)OCO4` [Compound 11, 2,3-Methylenedioxy-8,9-dimethoxy-5-[N-cyanomethyl-N-ethylaminoethyl]dibenzo[c,h][1,6]naphthyridin-6-one], the Average tumor volume was determined as 100 mm^3 in data set [1] (Day 7, I.P.); 156 mm^3 in data set [1] (Day 14, I.P.); 178 mm^3 in data set [1] (Day 21, I.P.); 202 mm^3 in data set [1] (Day 28, I.P.); 293 mm^3 in data set [1] (Day 35, I.P.); 361 mm^3 in data set [1] (Day 42, I.P.). This molecule also displayed an Average tumor volume in data set [1] (Day 49, I.P.) of 435 mm^3. The “Antitumor activity in vivo (in words)” value in data set [1] is “less potent and effective than ARC-111”.
`COc1cc2c(=O)n(CCN(CC#N)C(C)C)c3c4cc5c(cc4ncc3c2cc1OC)OCO5` [Compound 12, 2,3-Methylenedioxy-8,9-dimethoxy-5-[N-cyanomethyl-N-isopropyl-aminoethyl]dibenzo[c,h][1,6]naphthyridin-6-one]: the Average tumor volume in data set [1] (Day 7, I.P.) was found to be 142 mm^3; in data set [1] (Day 14, I.P.) it was 175 mm^3; in data set [1] (Day 21, I.P.) it was 213 mm^3; in data set [1] (Day 28, I.P.), 220 mm^3; in data set [1] (Day 35, I.P.), 250 mm^3; in data set [1] (Day 42, I.P.), 286 mm^3. The same molecule registered an Average tumor volume in data set [1] (Day 49, I.P.) of 314 mm^3. Moreover, the “Antitumor activity in vivo (in words)” value in data set [1] was “less potent and less efficacious than ARC-111”.
`COc1cc2c(=O)n(CCN(C)C)c3c4cc5c(cc4ncc3c2cc1OC)OCO5` [Compound 1, 5H-8,9-dimethoxy-5-(2-N,N-dimethylaminoethyl)-2,3-methylenedioxydibenzo[c,h][1,6]-naphthyridin-6-one]: the Average tumor volume in data set [1] (Day 7, I.P.) is on record as 120 mm^3; in data set [1] (Day 14, I.P.) it was 123 mm^3; in data set [1] (Day 21, I.P.), 145 mm^3; in data set [1] (Day 28, I.P.) it was 158 mm^3; in data set [1] (Day 35, I.P.), 175 mm^3; in data set [1] (Day 42, I.P.), 189 mm^3. In data set [1] (Day 49, I.P.), this molecule registered an Average tumor volume of 242 mm^3.
With `C#CCN(CC)CCn1c(=O)c2cc(OC)c(OC)cc2c2cnc3cc4c(cc3c21)OCO4` [Compound 14, 2,3-Methylenedioxy-8,9-dimethoxy-5-[N-ethyl-N-(prop-2-ynyl)aminoethyl]dibenzo[c,h][1,6]naphthyridin-6-one], the “TOP1-targeting activity (in words)” value at human topoisomerase I was “much less active as TOP1-targeting agents”. For the same molecule, in the data set on RPMI8402 cells, the “fold less cytotoxic than 13” value is listed as 2-6 fold. The Average tumor volume in data set [1] (Day 7, I.P.) worked out at 115 mm^3; in data set [1] (Day 14, I.P.), 106 mm^3; in data set [1] (Day 21, I.P.) it was 170 mm^3; in data set [1] (Day 28, I.P.), 204 mm^3; in data set [1] (Day 35, I.P.) it was 331 mm^3; in data set [1] (Day 42, I.P.), 349 mm^3. Further, the Average tumor volume in data set [1] (Day 49, I.P.) worked out at 488 mm^3. Further, the “Antitumor activity in vivo (in words)” value in data set [1] was “less potent and effective than ARC-111”.
Take `C#CCN(CCn1c(=O)c2cc(OC)c(OC)cc2c2cnc3cc4c(cc3c21)OCO4)C(C)C` [Compound 15, 2,3-Methylenedioxy-8,9-dimethoxy-5-[N-isopropyl-N-(prop-2-ynyl)aminoethyl]dibenzo-[c,h][1,6]naphthyridin-6-one]: the “TOP1-targeting activity (in words)” value on human topoisomerase I is given as “much less active as TOP1-targeting agents”. Further, the “fold less cytotoxic than 13” value in the data set with RPMI8402 cells was 2-6 fold. The Average tumor volume turned out to be 99 mm^3 in data set [1] (Day 7, I.P.); 112 mm^3 in data set [1] (Day 14, I.P.); 165 mm^3 in data set [1] (Day 21, I.P.); 170 mm^3 in data set [1] (Day 28, I.P.); 234 mm^3 in data set [1] (Day 35, I.P.); 310 mm^3 in data set [1] (Day 42, I.P.). Also, the Average tumor volume in data set [1] (Day 49, I.P.) is 357 mm^3. Besides, in data set [1], the “Antitumor activity in vivo (in words)” value is “less potent and less efficacious than ARC-111”.
As for `COc1cc2c(=O)n(CCN(C)CC(N)=O)c3c4cc5c(cc4ncc3c2cc1OC)OCO5` [Compound 16, 2,3-Methylenedioxy-8,9-dimethoxy-5-[N-(2-amino-2-oxoethyl)-N-methylaminoethyl]dibenzo[c,h][1,6]naphthyridin-6-ones], the “TOP1-targeting activity (in words)” value on human topoisomerase I is listed as “retained potent TOP1-targeting activity”. Besides, the “fold difference in IC50 values between KB3-1 cells and KBV-1 cells” value in the data set on KBV-1 cells (KBV-1 vs KB3-1) is on record as 7 fold. Further, the “Substrate for MDR1 efflux transporter (conclusion in words)” value with KBV-1 cells is given as “substrates for MDR1”. For the same molecule, the “Substrate for BCRP efflux transporter (conclusion in words)” value in the data set with KBH5.0 cells was “appears to be a substrate for BCRP”. In addition, the Average tumor volume in data set [1] (Day 7, I.P.) is 147 mm^3; in data set [1] (Day 14, I.P.), 178 mm^3; in data set [1] (Day 21, I.P.), 230 mm^3; in data set [1] (Day 28, I.P.), 319 mm^3; in data set [1] (Day 35, I.P.), 344 mm^3; in data set [1] (Day 42, I.P.), 434 mm^3. Further, in data set [1] (Day 49, I.P.), the Average tumor volume is on record as 527 mm^3.
